MrgX1 ag – agonists of human MrgX1 receptor | Q96LB2 | MrgX1-HEK293 cells, Fluo-4 calcium fluorescence, agonist mode; hits give high values | B-score at 10 µM | 310,000 tested, 0.44% active | AID 588627;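 active = calcium response B-score plate-corrected fluorescence ratio at least 3 library SD, with starting fluorescence B-score inside 5 SD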
Target sequence (Q96LB2 whole entry, looked up): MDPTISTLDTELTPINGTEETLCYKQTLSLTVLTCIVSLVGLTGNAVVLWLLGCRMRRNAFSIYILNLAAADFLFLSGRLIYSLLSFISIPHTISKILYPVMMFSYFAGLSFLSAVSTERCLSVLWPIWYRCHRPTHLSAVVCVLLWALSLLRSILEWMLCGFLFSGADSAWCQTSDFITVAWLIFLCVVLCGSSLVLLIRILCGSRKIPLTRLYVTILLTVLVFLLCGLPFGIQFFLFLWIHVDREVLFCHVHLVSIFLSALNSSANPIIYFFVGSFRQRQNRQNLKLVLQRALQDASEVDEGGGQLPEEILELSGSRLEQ
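Material: MrgX1-expressing HEK293 cells; input: 15,000 cells per well; doses: test compound given as first of three sequential additions; schedule: overnight plating before 1 h dye loading; technique: Fluo-4 NW calcium-flux fluorescence, kinetic read; evaluation: baseline-normalised fluorescence change ratio, B-scored; control set: plate-wise positive and negative controls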
MrgX1 allo act – allosterically activates human MrgX1 receptor signaling; B-score at 10 µM; Q96LB2; AID 588675; MrgX1-HEK293, Fluo-4 calcium flux, FDSS; hits give high values; 310,000 tested, 0.63% active;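 active = plate-corrected calcium response at least 3 library SD above typical, normal starting fluorescence, not activating the receptor alone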;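 note: compound read alongside a low EC10 to EC30 dose of BAM8-22 agonist; peak minus trough fluorescence over baseline measured at the second addition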
RGS4 act – RGS4 potentiation or activation; HEK293 M3R/inducible RGS4, carbachol calcium flux Fluo4; hits give low values; AID 463111; B-score at 10 µM; 310,000 tested, 0.92% active;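 active = B-score of the integrated calcium signal more than 4 SD below the library mean, with starting fluorescence not abnormally high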;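 note: negative B-score means reduced calcium response which marks RGS4 activation or potentiation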
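Also added: carbachol at ECmax as muscarinic agonist stimulus; Assay system: HEK293 cells with stable M3R and inducible RGS4; Timing: overnight RGS4 induction, 30 min dye load 37 °C, 20 min compound RT; Measured by: Fluo4-AM (2 µM) calcium-flux fluorescence, kinetic read.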
RGS4 block – inhibitors of human RGS4; B-score at 10 µM; HEK293 M3R/RGS4 inducible, Fluo-4 calcium flux; hits give high values; triggered by carbachol at its EC20; P49798; 310,000 tested, 0.45% active;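 active = B-score, a plate-corrected calcium signal, over three deviations above library mean, with baseline fluorescence within five deviations of library mean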;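 note: RGS4 expression induced by doxycycline in cells with stable M3 receptor; B-score is computed from the integrated fluorescence ratio over baseline after carbachol; higher B-score means a larger calcium signal and so more RGS4 inhibition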
Target sequence (P49798 whole entry, looked up): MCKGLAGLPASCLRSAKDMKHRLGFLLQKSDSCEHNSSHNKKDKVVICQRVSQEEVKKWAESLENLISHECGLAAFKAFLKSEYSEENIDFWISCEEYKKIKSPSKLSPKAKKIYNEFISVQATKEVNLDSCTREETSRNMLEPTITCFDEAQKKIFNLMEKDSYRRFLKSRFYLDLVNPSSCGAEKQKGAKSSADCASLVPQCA
MrgX1 antag – human MrgX1 receptor antagonism, primary screen | B-score at 10 µM | 310,000 tested, 1.3% active | Q96LB2 | MRGX1-HEK293 calcium flux, Fluo-4, BAM8-22 antagonism; hits give low values;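 active = calcium-response B-score plate-corrected more than 3 library SD below zero, starting fluorescence within 5 deviations, no agonist response on first addition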;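 note: peak minus trough fluorescence over baseline after final BAM8-22 challenge near maximal dose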
Starred values were filed as active, the others as inactive; i = inactive; nt = no result given. This is a sample that favours compounds with a hit; in the whole collection about 3.5% have one here.

SMILES | MrgX1 ag | MrgX1 allo act | RGS4 act | RGS4 block | MrgX1 antag
c1ccc(Nc2ncnc3sc4c(c23)CCC4)cc1 | i | i | i | i | i
COc1cc(OC)c(OC)cc1/C=C1\Oc2cc(OS(C)(=O)=O)ccc2C1=O | i | i | i | i | -7.4*
O=C1CC(c2ccccc2)CC(O)=C1C=NCCc1ccccc1 (stereo not drawn) | i | 11* | i | i | i
CN(C)S(=O)(=O)c1ccc(Cl)c(NC(=O)CN2CCN(Cc3ccc4c(c3)OCO4)CC2)c1 | i | i | i | i | i
COc1ccccc1C(=O)Nc1nnc(-c2ccccc2)s1 | i | i | i | i | i
COc1ccc(C2=NOC(C(=O)NCCCn3ccnc3)C2)cc1 (stereo not drawn) | i | i | i | i | i
O=C(CO/N=C1\CCCc2nonc21)Nc1ccc(Br)cc1 | i | i | i | i | i
Cc1cccc(-n2c(N)c(-c3nc4ccccc4n3C)c3nc4ccccc4nc32)c1 | i | i | -7.5* | i | i
O=C1/C(=C/c2cccc([N+](=O)[O-])c2)CCc2ccccc21 | i | i | i | i | -5.8*
Cc1ccc(-n2nnnc2-c2cccc(C)c2)cc1 | i | i | i | i | i
Cn1cccc1-c1cc(C(=O)N/N=C/C=C/c2ccccc2)[nH]n1 | i | i | i | i | -5.8*
O=c1cc(-c2ccccc2Cl)oc2c(NS(=O)(=O)c3cc(Cl)cc(Cl)c3O)ccc(O)c12 | 40* | i | i | i | i
COc1ccc(N2CCN(C(=O)[C@H](Cc3c[nH]c4ccccc34)NC(C)=O)CC2)cc1 | i | i | i | i | i
O=S(=O)(c1ccc(Cl)c(Cl)c1)c1snnc1-c1ccccc1 | nt | nt | -7.3* | i | nt
COc1ccc(NC(=S)N(Cc2ccc(Cl)cc2)Cc2ccc(C(=O)O)cc2)cc1Cl | i | i | i | i | -4.6*
CC1(C)Cc2c(C#N)c(N3CCOCC3)nc(-c3ccccc3)c2CO1 | i | i | i | i | i
COc1ccccc1/C=C(\C#N)C(=O)c1cccn1C | 32* | i | i | i | i
COc1ccc(NC(=O)[C@H](C)NC(=O)C2CCN(S(=O)(=O)c3ccc(C)cc3)CC2)cc1 | i | i | i | i | i
Cc1ccc(Cc2nnc(SCC(=O)Nc3ccccc3)n(N)c2=O)cc1 | i | i | i | i | i
CC1=CC2=NC(=O)/C(=C/c3coc4ccc(Cl)cc4c3=O)C(=N)N2O1 | i | i | -7.1* | i | i
COc1cc(NC(=O)c2cc3ccccc3cc2O)c(OC)cc1Cl | i | i | i | i | i
COc1ccc(C(=O)OC(C)C(=O)NC(C)CCc2ccccc2)cc1OC (stereo not drawn) | i | i | i | i | i
Cc1ccc(C)c(N2C(=N)S/C(=C\c3ccc(-c4ccccc4C(=O)O)o3)C2=O)c1 | i | 12* | i | i | i
COC(=O)c1ccc(Oc2c(F)c(F)nc(N3CCOCC3)c2F)cc1 | i | i | i | i | i
COc1ccc(-c2nnc(-c3cc4c(ccc5ccccc54)oc3=O)o2)cc1 | i | i | -9* | i | i
SMILES | MrgX1 ag | MrgX1 allo act | RGS4 act | RGS4 block | MrgX1 antag
COc1ccc2c(/C=C/c3cc[n+](C)cc3)c[nH]c2c1 | i | i | i | i | -5.8*
C=CCc1ccccc1OCC(=O)NNC(=S)NCc1ccccc1 | i | i | -7* | i | i
N#C/C(=C(/O)c1ccc(F)cc1)c1nc2ccccc2s1 | 29* | i | i | i | i
C/C(=N\NC(=O)c1cccc([N+](=O)[O-])c1)c1cccs1 | i | 13* | i | i | i
COc1ccc(OC)c(S(=O)(=O)N2CCC(C(=O)NCc3ccncc3)CC2)c1 | i | i | i | i | i
Fc1ccccc1N1CCN(c2cnc3ccccc3n2)CC1 | i | i | i | i | i
O=C(/C=C/c1ccc(O)c(O)c1)NC(=O)c1ccccc1O | i | i | i | i | -7.8*
CCOC(=O)C1=C(O)c2ccccc2C(=O)/C1=C\c1ccc(C)cc1 | 28* | i | nt | nt | i
Cc1ccc(NC(=O)CN(C)C(=O)COC(=O)CNS(=O)(=O)c2ccc(Br)cc2Cl)cc1 | 59* | i | i | i | i
Nc1cccn2c(-c3ccc(Cl)cc3)cnc12 | i | i | i | i | i
O=C(/C=C/c1ccccn1)c1ccc(Br)cc1O | i | i | nt | nt | i
Cc1ccc2nc(NC(=O)c3cccs3)sc2c1 | i | i | nt | nt | i
COc1ccc(CN(CCC(c2ccccc2)c2ccco2)C(=O)c2ccco2)cc1 (stereo not drawn) | i | i | -8.2* | i | i
CCOP(=O)(OCC)C(NC(=O)Nc1ccc(C)c(Cl)c1)c1ccccc1 (stereo not drawn) | i | i | i | i | -7.8*
Cc1ccc(S(=O)(=O)N2CCN(C)CC2)cc1[N+](=O)[O-] | i | i | i | i | -4.9*
O=C(O/N=C1/CCSc2ccccc21)c1ccccc1 | i | 8.9* | i | i | i
COc1ccc(/C=C2\Oc3cc(OCC(N)=O)ccc3C2=O)cc1OC | i | i | -8.2* | i | -5.4*
Cc1cccc(N2C(=O)CC(N3CCN(c4ccccn4)CC3)C2=O)c1 (stereo not drawn) | i | i | i | i | i
COc1ccc(OCc2cc(C(=O)NCCN3CCCc4ccccc43)no2)c(Cl)c1 | i | i | -7.5* | i | i
COCCNC(=O)C(c1ccc(C)cc1)N(C(=O)CCC(=O)Nc1ccccn1)C1CCCCC1 (stereo not drawn) | i | i | i | i | i
O=[N+]([O-])c1ccc(S(=O)(=O)CC2CSc3nc4ccccc4n32)cc1 (stereo not drawn) | i | i | i | i | -5*
COc1cc(C(=O)NCC(=O)N/N=C/c2cccnc2)cc(OC)c1OC | i | i | i | i | i
Brc1ccc(-c2csc(Nc3nc(-c4ccc(Br)cc4)cs3)n2)cc1 | i | i | i | i | -4.5*
COc1cc(OC)cc(-c2nnc(SCC(=O)N(C(C)C)C(C)C)o2)c1 | i | i | i | i | i
